Experimental data published in PubChem BioAssay AID493091 (Sanford-Burnham Center for Chemical Genomics, 2011).
In all, about 340,000 compounds went through this assay and about 3,000 (0.88%) were called active.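 The calls were made as follows: active = inhibition above about 50% at 20 µM (limit read from the data); inactive = the rest.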 What follows is part of a selection rich in actives, with near analogues and random picks from the rest.

Target: Carboxy-terminal domain RNA polymerase II polypeptide A small phosphatase 1 (Homo sapiens) (UniProt Q9GZU7)
Sequence (Q9GZU7 76-261 limits assumed): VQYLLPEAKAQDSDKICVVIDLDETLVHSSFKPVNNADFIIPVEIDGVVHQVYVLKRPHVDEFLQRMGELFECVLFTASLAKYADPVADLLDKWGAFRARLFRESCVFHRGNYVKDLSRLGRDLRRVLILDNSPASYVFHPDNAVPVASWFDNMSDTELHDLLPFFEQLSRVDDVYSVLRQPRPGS
Test: Scp-1 phosphatase inhibitors, primary screen, biochemical, colorimetric, uHTS (AID 493091);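 also: plate controls were DMSO wells with enzyme for no effect and wells lacking enzyme for full effect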
Conditions: Recombinant Scp1, phosphopeptide, malachite green phosphate absorbance; at 20 µM; hits give high values
Method in brief: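 Test system: SCP-1 phosphatase catalytic domain, residues 76-261 | Compound dosing: One concentration, 20 µM, with 1.0% DMSO | Schedule: 45 min room-temperature reaction, 5 min colour, 30 min stabiliser | Detection: Absorbance at 630 nm | Read-out basis: % inhibition of SCP-1 phosphate liberation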

| SMILES | inhibition |
| --- | --- |
| CCCn1nc(NS(=O)(=O)c2ccc(F)cc2)c2cc3ccccc3nc21 | 3.78% (inactive) |
| COc1ccc(C(=O)N(CCN2CCOCC2)CC(=O)NC2CCCC2)cc1OC | -4.37% (inactive) |
| Cc1ccc(CNC(=O)C2CCCN2C(=O)NCc2ccccc2)cc1 (configuration not stated) | -7.83% (inactive) |
| NNC(=O)C1CC(O)CN1S(=O)(=O)c1ccc(Cl)cc1 (configuration not stated) | -8.23% (inactive) |
| Cc1ccc(CNC(=O)C(=O)c2cn(CC(=O)N3CCCC3)c3ccccc23)cc1 | -10.2% (inactive) |
| CCc1ccc(NC(=O)CS(=O)CC(=O)NCCCc2ccccc2)cc1 (configuration not stated) | 93.4% (active) |
| CC1CCCCC1NC(=O)C1CCCN1S(=O)(=O)c1cccc2nsnc12 (configuration not stated) | -9.08% (inactive) |
| O=C(O)c1ccccc1/C=N/Nc1ccc(S(=O)(=O)Nc2ccc(Cl)cc2)cc1[N+](=O)[O-] | -7.5% (inactive) |
| COc1ccc(OC)c(NC(=O)CSc2nc(-c3ccccc3)cc(=O)[nH]2)c1 | 81.5% (active) |
| Cc1[nH]c2ccccc2c1/C=N/NC(=O)CNC(=O)c1ccc2c(c1)OCO2 | -5.09% (inactive) |
| CC(=O)c1sc2nc(SCC(=O)N3CCCCC3)[nH]c(=O)c2c1C | 7.94% (inactive) |
| COc1ccc(/C=C/C2=CC(C)(C)NC(=S)N2)c(OC)c1 | -2.22% (inactive) |
| Clc1ccc(CSc2nnc3c(n2)[nH]c2ccccc23)cc1 | -4.5% (inactive) |
| CC(=O)Nc1ccc(NC(=O)CSc2nnc(C3CC3)n2-c2ccccc2)cc1 | 3.64% (inactive) |
| COCCNC(=S)N1CCN(C)CC1 | -7.43% (inactive) |
| Cc1nn(CC(=O)Nc2ccc3c(c2)OCO3)c(C)c1[N+](=O)[O-] | 0.9% (inactive) |
| COC(=O)Cc1c(-c2[nH]c3ccccc3c2CC(=O)OC)[nH]c2ccccc12 | -13.3% (inactive) |
| Cc1cccc2sc(N(CCCN(C)C)C(=O)CCS(=O)(=O)c3ccccc3)nc12 | 5.73% (inactive) |
| COc1ccccc1NC(=O)CCC(=O)OC(C)C(=O)c1ccccc1 (configuration not stated) | -10.3% (inactive) |
| O=C(C1CCC1)N1CCN(c2ccccc2)CC1 | -5.05% (inactive) |
| CC(C)CCN1CCN=C1N(C)C | 0.8% (inactive) |
| COC(=O)C[n+]1cccc2ccccc21 | 105% (active) |
| CCc1nnc(SCc2cccc(F)c2)nc1CC | -10.3% (inactive) |
| Nn1c(SCC(=O)Nc2nccs2)nnc1-c1ccco1 | 1.62% (inactive) |
| COc1ccc2cc(C3=CC(=O)C[C@H](c4ccc5c(c4)OCO5)C3)ccc2c1 | -11% (inactive) |

| SMILES | inhibition |
| --- | --- |
| COc1ccc(NC(=O)CN(C)C(=O)c2cc(-c3ccc(C)o3)nc3ccccc23)cc1 | -3.85% (inactive) |
| Cc1ccc(S(=O)(=O)NCCC(=O)NNC(=O)C2COc3ccccc3O2)cc1 (configuration not stated) | -1.94% (inactive) |
| COc1ccc(C(=O)NCc2nnc(SCC(=O)NC3=NCCS3)n2C)cc1 | -3.07% (inactive) |
| CCN1/C(=C/c2ccc3ccc(C)cc3[n+]2CC)Sc2ccccc21 | 64.2% (active) |
| CC1CN(S(=O)(=O)c2ccccc2)C(C)CN1S(=O)(=O)c1ccccc1 (configuration not stated) | 15.5% (inactive) |
| Cc1ccc(C(=O)COC(=O)CCN2C(=O)C3C4CC(C(Br)C4Br)C3C2=O)cc1 (configuration not stated) | -7.42% (inactive) |
| Cc1ccc2cc(/C=N/Nc3ccc(C(=O)O)cc3)c(Cl)nc2c1 | 0.89% (inactive) |
| CCNC(=S)NNC(=O)c1ccc2ncccc2c1 | -9.05% (inactive) |
| Cc1cc(C)cc(N(CC(=O)NCC2CCCO2)S(=O)(=O)c2c(C)noc2C)c1 (configuration not stated) | -3.08% (inactive) |
| Cc1ccc(-c2nnc(CN3CCN(C)CC3)o2)cc1 | -6% (inactive) |
| COc1ccccc1N1CCN(CC(=O)NC(=O)NCc2ccco2)CC1 | -8.28% (inactive) |
| COc1cc(/C=C2/C(=O)NN(c3cccc(Cl)c3)C2=O)cc(Br)c1O | 2.98% (inactive) |
| O=C(Nc1ccc(-c2nnc(-c3ccccc3)o2)cc1)c1ccc(Br)o1 | 73% (active) |
| O=c1c(-c2ccccc2)cnc2n1CCS2 | -9.56% (inactive) |
| CCc1ccc(C(=O)N2CCN(S(=O)(=O)c3sc(C(=O)O)c(C)c3C(=O)O)CC2)cc1 | 11.9% (inactive) |
| COc1cccc(NC(C)=[N+](C)CCNS(=O)(=O)c2ccc(Cl)cc2)c1 | 105% (active) |
| COc1ccc(OCC(=O)NNC(=O)c2ccc(-c3ccccc3)cc2)cc1 | 69.9% (active) |
| Nn1cnnc1N/N=C/c1cc([N+](=O)[O-])c(Cl)cc1Cl | 71.5% (active) |
| CCCOc1ccc(C(=O)C(CCC(CNCC)C(=O)c2ccc(OCCC)cc2)CNCC)cc1 (configuration not stated) | 10.4% (inactive) |
| ON=C1/C(=N\O)CC2(C/C1=N/O)OCCO2 | 58% (active) |
| CCOC(=O)C1=C(C)c2ccccc2OC1C(=O)OCC (configuration not stated) | -1.33% (inactive) |
| COc1ccc(/C=C/CN2CCCC(C(=O)c3cc(F)ccc3F)C2)cc1 (configuration not stated) | -4.6% (inactive) |
| Cc1cc2occ(CC(=O)NNC(=O)c3ccccc3F)c2cc1C | -10.5% (inactive) |
| N=C1C(=O)OCC1c1ccccc1NC(=O)CN1CCCCC1 (configuration not stated) | -9.11% (inactive) |
| COc1ccc(S(=O)(=O)N(C)C[C@@H]2Oc3ccc(NC(=O)Nc4c(C)noc4C)cc3C(=O)N([C@H](C)CO)C[C@@H]2C)cc1 | 21.7% (inactive) |

| SMILES | inhibition |
| --- | --- |
| Cc1ccc(NC(=S)N2CCN(c3ncccn3)CC2)cc1C | 4.95% (inactive) |
| Cn1c(N)c(C(=O)COC(=O)c2cccc(S(=O)(=O)N3CCOCC3)c2)c(=O)n(C)c1=O | 3.96% (inactive) |
| S=C(NCc1ccc2c(c1)OCO2)NCc1ccco1 | -10.4% (inactive) |
| COc1cccc(NC(=O)Cn2cnc3sc(C)c(S(=O)(=O)N4CCN(C)CC4)c3c2=O)c1 | -1.94% (inactive) |
| COCCOC(=O)C1=C(C)NC(=O)NC1c1cc2c(cc1Br)OCO2 (configuration not stated) | -6.54% (inactive) |
| O=C(/C=C/c1cccc([N+](=O)[O-])c1)NCCSCc1ccco1 | -5.27% (inactive) |
| CN(C)S(=O)(=O)c1cc(NC(=O)CN2C(=O)NC3(CCCc4ccccc43)C2=O)ccc1Cl (configuration not stated) | -6.5% (inactive) |
| Cc1cccc(N2CCN(Cc3nc(C4CC4)no3)CC2)n1 | -8.45% (inactive) |
| c1ccc(C(c2ccccc2)N2CCN(Cc3nnnn3C3CCCCC3)CC2)cc1 | 5.01% (inactive) |
| O=C(NN1C(=O)C2C3C=CC(O3)C2C1=O)c1ccccc1 (configuration not stated) | 56% (active) |
| C#CCOCCOCCOCCNc1nc(N2CCN(C(=O)CCCCCCCCCCNC(=O)[C@H]([C@@H](C)CC)n3cc(CCCCN=C(N)N)nn3)CC2)nc(N2CCN(C(=O)CCCCCCCCCCNC(=O)[C@H](CO)n3cc(CCCSC)nn3)CC2)n1 | 53% (active) |
| O=C(NNS(=O)(=O)c1ccc([N+](=O)[O-])cc1)C1CCCCC1 | -6.14% (inactive) |
| COc1c(C(C)C)oc2cc3oc(=O)ccc3cc12 | -9.44% (inactive) |
| C=CCOc1ccc(/C=C/C(=O)OCC(=O)NC2CCCCCC2)cc1 | 22% (inactive) |
| O=C(N/N=C/c1ccc2c(c1)OCO2)C(=O)N1CCCC1 | -6.72% (inactive) |
| Cc1ccc(C(=O)NNc2ncnc3ccccc23)cc1 | 5.78% (inactive) |
| CN(C)CCCN(C(=O)c1ccc(S(=O)(=O)N2CCCCCC2)cc1)c1nc2ccc(Br)cc2s1 | 11.7% (inactive) |
| O=C(Cc1ccccc1Cl)N1CCN(c2ccccn2)CC1 | -2.92% (inactive) |
| Nc1ncc(CN2CCCC(C(=O)Nc3ccc(-c4ccco4)cc3)C2)cn1 (configuration not stated) | -3.44% (inactive) |
| Cc1c(CCC(=O)O)c(=O)oc2cc3occ(-c4ccccc4)c3cc12 | -18.2% (inactive) |
| Cc1ccc(OCCC(=O)OCC(=O)N2c3ccccc3NC(=O)C2(C)C)cc1 | 3.3% (inactive) |
| COc1ccc(S(=O)(=O)N(C)CC(=O)N2CCCC2)cc1Cl | -2.74% (inactive) |
| CC(NC(=O)COc1ccc(-c2ccccc2)cc1)C1CCCO1 (configuration not stated) | -2.02% (inactive) |
| CC1(C)CC(N2CCN(C(c3ccccc3)c3ccccc3)CC2)=CC(=[N+]2CCCCC2)C1 | 98.9% (active) |
| O=C(CSc1ncn[nH]1)Nc1ccnc2ccccc12 | -9.75% (inactive) |

| SMILES | inhibition |
| --- | --- |
| CCNC(=O)COc1cc(C)c(Br)c(C)c1 | -2.07% (inactive) |
| O=C(c1ccc2c(c1)OCO2)N1CCN(C(=O)c2ccco2)CC1 | -10.7% (inactive) |
| CNS(=O)(=O)c1cccc(C(=O)OCC(=O)N2c3ccccc3NC(=O)C2(C)C)c1 | 51% (active) |
| Cc1ccc(C(=O)O)cc1-c1ccc(/C=C2\SC(=O)N(CC(=O)Nc3ccc4c(c3)OCO4)C2=O)o1 | 94.1% (active) |
| COc1ccc(NC(=O)Nc2ccc3c(c2)C(=O)N([C@H](C)CO)C[C@H](C)[C@@H](CN(C)C(=O)Nc2ccc4c(c2)OCO4)O3)cc1 | 48.8% (inactive) |
| COC(=O)c1ccc(OC(=O)c2nn(C)cc2Cl)c(OC)c1 | 1.35% (inactive) |
| O=C(COC(=O)CCC(=O)c1cccs1)NCc1ccco1 | 96.1% (active) |
| Cc1ccc(NC(=O)COc2coc(CN3CCc4ccccc4C3)cc2=O)cc1Cl | 5.58% (inactive) |
| CN(CC(=O)Nc1ccc(Cl)cc1)C(=O)CNC(=O)c1ccc2ccccc2c1 | -10% (inactive) |
| N/C(=N\OC(=O)N1c2ccccc2Sc2ccccc21)c1ccc(Br)cc1 | 69% (active) |
| COC(=O)/C=C\C(=O)Nc1cccc([N+](=O)[O-])c1 | -2.7% (inactive) |
| O=c1c(Cl)c(NCc2ccc(F)cc2Cl)cnn1C12CC3CC(CC(C3)C1)C2 | 17.9% (inactive) |
| CCCCNC(=O)CCn1nc(-c2ccc(Cl)cc2)ccc1=O | 6.19% (inactive) |
| O=C(NCCC1=CCCCC1)c1ccc(-n2cncn2)cc1 | 0.7% (inactive) |
| O=C(Cn1cnc2ccccc2c1=O)Nc1cccc(S(=O)(=O)N2CCCCC2)c1 | -7.43% (inactive) |
| Cc1ccc(N=Cc2c(O)n(-c3nccs3)c(=O)c3ccccc23)c(C)c1 | 51.3% (active) |
| O=C(CSc1ccc(/C=N/NC(=O)c2cccc(F)c2)o1)Nc1ccccc1 | -3.74% (inactive) |
| CN(Cc1ccccc1)C(=O)c1ccc(NC2=NC3CS(=O)(=O)CC3S2)cc1 (configuration not stated) | -3.86% (inactive) |
| CC(C)CCOc1ccc(C(=O)C[N+]2(C)CCOCC2)cc1 | 51% (active) |
| COCCN(C(=S)Nc1cccc(Cl)c1C)C(C)c1ccco1 (configuration not stated) | -5.75% (inactive) |
| CCCCCN1CC(O)=C(c2nc(-c3ccc(Cl)cc3)cs2)C1=N | 94.9% (active) |
| Cc1c(CCC(=O)N[C@@H](CC(C)C)C(=O)O)c(=O)oc2c(C)c3oc4c(c3cc12)CCCC4 | -2.45% (inactive) |
